Activity calls are given as the source filed them. No cut-off for these calls is given here.
Experiments:
[1] = molecular target: T1, G-protein coupled receptor 68 (Homo sapiens, UniProt Q15743); test: Binding affinity to GPR68 expressed in human HEK293T cells assessed as cAMP production in presence of H+ proton by Split-luciferase based luminescence counter analysis; type: cell-based; details: filed as positive allosteric modulator
Outline: (§1)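 Proton concentration-response of GPR68 (wild type or E160A/K/Q, R189L/M, H269F mutants) in transiently transfected HEK293-T cells. Read-out: GloSensor cAMP, with luciferin loading 90 min at 37°C at pH 8.4. Run with and without increasing modulator concentrations; 20 min at room temperature before luminescence. Proton KA fixed to the proton EC50 without modulator. KB, τA, α, β fitted globally with an operational allosteric model. n=4.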

[2] = molecular target: T1, G-protein coupled receptor 68; test: Positive allosteric modulator activity at GPR68 expressed in human HEK293T cells assessed as cAMP production in presence of H+ proton by Split-luciferase based luminescence counter analysis (reference value: 26.4 to 43.8 %); type: functional, cell-based; outline: as §1
[3] = molecular target: T1, G-protein coupled receptor 68; test: Positive allosteric modulator activity at GPR68 expressed in human HEK293T cells assessed as cAMP production in presence of H+ proton by Split-luciferase based luminescence counter analysis (reference value: 6.53 to 6.72); type: functional, cell-based
[4] = molecular target: T2, G-protein coupled receptor 65 (Homo sapiens, UniProt Q8IYL9); test: Antagonist activity against GPR65 (unknown origin) transfected in human HEK293T cells incubated for 15 mins by luminescence counter analysis; type: functional, cell-based
T2 sequence (Q8IYL9 whole entry): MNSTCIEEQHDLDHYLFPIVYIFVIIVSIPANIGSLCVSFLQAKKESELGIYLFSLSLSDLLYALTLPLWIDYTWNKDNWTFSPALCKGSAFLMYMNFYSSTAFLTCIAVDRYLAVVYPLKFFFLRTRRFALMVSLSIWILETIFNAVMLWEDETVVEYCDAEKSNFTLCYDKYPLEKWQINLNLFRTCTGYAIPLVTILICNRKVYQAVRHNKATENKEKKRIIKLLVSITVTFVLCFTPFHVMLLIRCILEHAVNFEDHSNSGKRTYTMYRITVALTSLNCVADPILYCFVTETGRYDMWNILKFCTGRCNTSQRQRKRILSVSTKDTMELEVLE
Outline: (§2)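 GloSensor split-luciferase cAMP assay. HEK293-T cells transiently co-transfected with GPR65 (wild type or the D153A, R187L, F242A or Y272A mutant) and GloSensor 7A reporter. Cells plated in DMEM with 1% dialyzed FBS for at least 6 h, then loaded with luciferin (4 mM, in drug buffer pH 8.4) for 90 min at 37°C. Compounds added at set pH in HBSS with 10 mM HEPES/10 mM MES, with TAPS for higher pH. Luminescence read after about 20 min at room temperature. Data normalized to buffer basal and fitted to a 4-parameter logistic.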

[5] = system: HEK293T; test: Antagonist activity against GPR65 F242A mutant (unknown origin) transfected in human HEK293T cells incubated for 15 mins by luminescence counter analysis; type: cell-based; details: filed as antagonist; outline: as §2
[6] = system: HEK293T; test: Antagonist activity against GPR65 R187L mutant (unknown origin) transfected in human HEK293T cells incubated for 15 mins by luminescence counter analysis; type: cell-based; details: filed as antagonist; outline: as §2
[7] = molecular target: T2, G-protein coupled receptor 65; test: Antagonist activity against GPR65 (unknown origin) transfected in human HEK293T cells incubated for 15 mins by luminescence counter analysis relative to control; type: functional, cell-based; outline: as §2
[8] = Antagonist activity against GPR65 D153A mutant (unknown origin) transfected in human HEK293T cells incubated for 15 mins by luminescence counter analysis; type: cell-based; details: HEK-293T, 0.25 h; outline: as §2
[9] = molecular target: T2, G-protein coupled receptor 65; test: Agonist activity against GPR65 (unknown origin) transfected in human HEK293T cells on pH 6.80 to 7.40 at 30 uM incubated for 15 mins by luminescence counter analysis; type: functional, cell-based
[10] = system: HEK293T; test: Antagonist activity against GPR65 Y272A mutant (unknown origin) transfected in human HEK293T cells incubated for 15 mins by luminescence counter analysis; type: cell-based; details: filed as antagonist; outline: as §2
[11] = Antagonist activity against GPR65 D153A mutant (unknown origin) transfected in human HEK293T cells incubated for 15 mins by luminescence counter analysis relative to control; details: HEK-293T, 0.25 h, condition central nervous system disease; outline: as §2
[12] = molecular target: C-X-C chemokine receptor type 4 (Homo sapiens) (UniProt P61073); test: Agonist activity against CXCR4 receptor (unknown origin) transfected in human HEK293T cells at 10 uM incubated for 15 mins in presence of CXCL12 by luminescence counter analysis; type: functional, cell-based
Chain of C-X-C chemokine receptor type 4 (Homo sapiens) (P61073 whole entry): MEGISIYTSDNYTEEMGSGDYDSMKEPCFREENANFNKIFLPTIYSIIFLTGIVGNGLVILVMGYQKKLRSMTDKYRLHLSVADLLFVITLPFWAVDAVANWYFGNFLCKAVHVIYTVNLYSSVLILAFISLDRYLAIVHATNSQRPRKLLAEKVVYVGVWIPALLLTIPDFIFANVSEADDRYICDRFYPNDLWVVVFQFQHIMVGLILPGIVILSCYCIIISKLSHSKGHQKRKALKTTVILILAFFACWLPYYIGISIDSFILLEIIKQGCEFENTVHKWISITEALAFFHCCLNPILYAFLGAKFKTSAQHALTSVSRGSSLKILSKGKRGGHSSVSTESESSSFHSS
Outline: (§3)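 HEK293-T cells transiently transfected with CXCR4 and the GloSensor cAMP reporter, plated in DMEM with 1% dialyzed FBS. Test compound at 10 μM in 20 mM HEPES/HBSS, pH 7.4, 15 min at room temperature. Agonist mode: luciferin (4 mM final) plus 200 nM isoproterenol added, 20 min. Antagonist mode: compound 10 min, then reference agonist at EC80 for 10 min, then luciferin/isoproterenol. Luminescence read. CXCL12 (1 or 3 μM) is the agonist control and AMD3100 (10 μM) the antagonist control. n=2.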

[13] = molecular target: C-X-C chemokine receptor type 4 (Homo sapiens) (UniProt P61073); test: Antagonist activity against CXCR4 receptor (unknown origin) transfected in human HEK293T cells at 10 uM incubated for 15 mins in presence of AMD3100 by luminescence counter analysis; type: functional, cell-based; outline: as §3
[14] = filed as positive allosteric modulator

T1 sequence (Q15743 whole entry): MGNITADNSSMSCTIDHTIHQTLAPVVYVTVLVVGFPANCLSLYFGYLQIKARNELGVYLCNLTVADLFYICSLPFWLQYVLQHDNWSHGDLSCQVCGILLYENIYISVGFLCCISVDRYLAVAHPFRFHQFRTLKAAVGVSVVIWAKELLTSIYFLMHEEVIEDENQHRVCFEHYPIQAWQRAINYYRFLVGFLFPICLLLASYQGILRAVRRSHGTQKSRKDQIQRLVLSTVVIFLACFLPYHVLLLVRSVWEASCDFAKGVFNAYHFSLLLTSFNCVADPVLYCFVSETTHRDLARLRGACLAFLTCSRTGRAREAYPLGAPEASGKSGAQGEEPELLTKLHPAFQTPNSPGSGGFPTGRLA

In the case of `Nc1nc(NCc2ccccc2)nc(-c2ccc(CO)cc2)n1`, the pKb [1] is reported as 4.93.
`Nc1nc(NCCCCc2ccccc2)nc(-c2ccccc2CO)n1` gave a pKb [1] of 5.82.
Work on `Nc1nc(NCc2cccc(F)c2)nc(-c2ccc(F)cc2N)n1` yielded a pKb [1] of 3.68.
With `Nc1nc(NCc2ccccc2)nc(-c2ccc(F)c(F)c2)n1` the Emax [2, 14] was 68.8%, the pKb [1] was 5.69 and the EC50 [3] was 91.2 nM.
`Nc1nc(NCCCc2ccccc2)nc(-c2ccccc2CO)n1` showed a pKb [1] of 5.75.
In the case of `O=C1CCc2cc(-c3csc(NC(=O)c4ccc(-c5ccccc5F)o4)n3)ccc2N1`, the Activity ([4]; filed as antagonist) is reported as “Active”.
Molecule `OC1CCC(Nc2nc(-c3ccccc3)nc3[nH]ccc23)CC1` (stereo not drawn) has a pKb [1] of 6.2.
`Nc1nc(NCc2ccccc2)nc(-c2ccc(F)c(F)c2CO)n1` gave a pKb [1] of 3.84.
`O=C1N[C@H](c2ccccc2[N+](=O)[O-])c2c(-c3ccccc3)n[nH]c21` showed an Emax [2, 14] of 50.8%, a pKb [1] of 5.48 and an EC50 [3] of 186 nM.
For `Nc1nc(NCc2cc[nH]n2)nc(-c2ccccc2CO)n1`, the pKb [1] was 5.17.
With `CCCCNc1c(C(=O)OCC)c(C)nc2c1cnn2CC` the pKb [1] was 5.2.
Work on `Cc1ccc(-c2nc(N)nc(NCc3ccccc3)n2)c2cccnc12` yielded an Emax [2] of 31%, a pKb [1] of 4.92 and an EC50 [3] of 95.5 nM.
In the case of `COc1ccc(-c2csc(NC(=O)CSc3nc[nH]n3)n2)cc1OC`, the Activity [5] is reported as “Active”, the Activity [6] is reported as “Active” and the EC50 [4] is reported as 501 nM. For the same molecule, the Emax [7] was 2.2%, the EC50 [8] was 6310 nM and the Activity [9] was “inactive”. The Activity [10] was “Active” and the Emax [11] was 1.5%.
For `COc1cc([C@H]2NC(=O)c3[nH]nc(-c4ccco4)c32)ccc1O`, the Emax [2, 14] was 46.9%, the pKb [1] was 5.17 and the EC50 [3] was 158 nM.
For `Nc1nc(NCc2ccccc2F)nc(-c2ccc(F)cc2N)n1`, the pKb [1] was 4.23.
In the case of `O=C1CN=C(c2ccccc2Cl)c2cc([N+](=O)[O-])ccc2N1`, the Activity [12] is reported as “inactive” and the Activity [13] is reported as “inactive”.
`Nc1nc(-c2ccc(Cl)c(Cl)c2)c(-c2ccncc2)s1` showed a pKb [1] of 7.51.
